Screening results as filed in PubChem BioAssay.
Measles CPE: protection of cells from measles virus | actives 1.5% (n = 140,000) | Measles virus-infected cells, CPE protection, absorbance | protection (pct of control), % at 4 µM; in the data active means protection mostly above about 24%, no sharp cut-off; inactive means mostly below about 26%
SDO1 yeast rescue: sdo1-depleted yeast growth rescue; AID 817; z-score at 10 µM; S. cerevisiae sdo1-depleted JHY4D growth rescue, OD600 30 h; stronger effect = higher value; pdr5 snq2 efflux-pump mutant strain; actives 0.21% (n = 140,000);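 active means z-score above 3 at both the 24 hr and the 30 hr optical density reads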;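 further: z-score against mean and SD of all compound wells on the same plate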
RAM network inh: yeast RAM network inhibition. S. cerevisiae dse1pr::URA3 reporter, 5-FOA growth OD615, 2 d; analog-sensitive cbk1-as2 kinase mutant strain. inhibition, % at 50 µM. actives 1.8% (n = 190,000). AID 868;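 active means inhibition above a set limit, 3 SD over mean compound inhibition, cut at about 8.4% in these data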;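 further: 0% = DMSO-only wells with no growth and 100% = 10 µM 1-NA-PP1 full growth; inhibition rescues growth on 5-FOA so higher OD means more RAM inhibition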
Yeast life ext: yeast lifespan extension. S. cerevisiae growth with nicotinamide, OD615; deaD strain in restrictive glucose medium. inhibition of the nicotinamide effect, % at 10 µM. actives 0.68% (n = 130,000). AID 775;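 active means inhibition above a set limit, placed 3 SD over the median of all compounds, cut at about 26% in these data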;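 further: 0% = nicotinamide-treated wells and 100% = cells grown without nicotinamide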
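Assay system: engineered S. cerevisiae DeaD replicative-lifespan strain, galactose-grown log-phase cells; Buffer or medium: CSMM-D glucose medium, restrictive; Probe or stimulus: nicotinamide 1.5 mM; Compound: single dose 10 µM compound, 0.25% DMSO; Schedule: 4 h preincubation then 48 h treatment at 30 °C; Technique: OD615 measurement.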
BB579 growth dn: reduces growth of yeast BB579 in restrictive medium; inhibition, % at 10 µM; S. cerevisiae BB579 growth, OD615, 48 h; actives 0.51% (n = 140,000); AID 804;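 active means inhibition above a set limit, 3 SD over the mean compound inhibition, cut at about 44% in these data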
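System: Saccharomyces cerevisiae DeaD strain BB579, replicative lifespan model yeast | Buffer or medium: Restrictive glucose-based CSMM-D medium | Times: 4 h preincubation and 48 h exposure at 30 °C | Detection: OD615 turbidity measurement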
Active calls of the source: *; / = no result shown. Hits are enriched below; roughly 3.8% of the tested compounds scored in any of these assays.

SMILES	Measles CPE	SDO1 yeast rescue	RAM network inh	Yeast life ext	BB579 growth dn
CCN(CC)S(=O)(=O)c1ccc(C(=O)OCCN2C(=O)c3cccc4c(N5CCOCC5)ccc(c34)C2=O)cc1	5	-0.09	10*	8	-66
O=C(Cc1ccccc1)Nc1nc(-c2cccs2)cs1	62*	-1	6	-12	-32
Cc1nc(=O)cc(-c2ccccc2)n1-c1ccccc1	36*	1.9	2	-6	-37
CCn1c(CNc2ccc(Cl)cc2)nnc1SCc1ccccc1	46*	-2.8	0	6	-34
CC1CCN(c2nc3ccccc3nc2C(C#N)C(=O)OC2CCCCC2)CC1 (stereo not given)	22	-0.54	4	-8	-46
c1ccc(-c2nnc3sc(-c4ccncc4)nn23)cc1	5	0.95	0	-12	2
CCOC(=O)Cc1csc(NC(=O)c2ccc(NC(C)=O)cc2)n1	12	1.1	2	/	-4
O=C(O)c1cc2nc(-c3ccccc3)cc(-c3ccccc3)n2n1	/	/	-2	/	/
Cc1cccc(Cn2c(C(C)(C)C)cc3cccnc32)c1	11	0.19	0	-4	0
COc1ccc(C(=O)C(CN2CCCC2)c2ccccc2)cc1 (stereo not given)	31	-0.37	2	9	-19
CCn1cc(/C=N\NC(=O)c2ccc(Cl)cc2)cn1	2	0.9	0	3	-3
COc1ccccc1N1CCN(C(=O)c2ccc3c(Cl)c4c(nc3c2)CCCC4)CC1	9	-1.3	0	28*	13
COc1ccc(C2=NNC(c3cccs3)=Nc3ccc(OC)cc32)cc1	14	-1.8	2	/	-45
COc1ccc(-n2c(SCC3OCCO3)nc3c(sc(=S)n3-c3ccccc3)c2=O)cc1OC	/	/	8.6*	/	/
CCN(Cc1ccncc1)C(=O)c1ccccc1NS(=O)(=O)c1ccc(F)cc1	/	/	1	/	/
COc1ccnc(Oc2ccc(F)cc2)c1C(=O)N/C=N/OCc1ccc(Cl)cc1Cl	29*	-0.2	6	-14	-3
O=C1N=C(N2CCN(c3ccccc3)CC2)S/C1=C\c1cn[nH]c1-c1ccccc1	29*	0.44	6	3	-3
C=CCN(CC=C)S(=O)(=O)c1ccc(NC(=S)NC(=O)/C=C/c2ccccc2)cc1	27	-0.96	10*	-8	-17
Cc1cc([N+](=O)[O-])c2[nH]c(C(=O)N/N=C/c3ccccc3C(=O)O)c(-c3ccccc3)c2c1	14	-1.3	8.7*	-14	-65
CC(=O)Nc1cccc(NC(=O)c2cc(-c3cccnc3)nc3ccc(Br)cc23)c1	29	0.46	3	-7	-39
Cc1ccccc1C(=O)O/N=C/c1c(N2CCOCC2)n(C)c2ccccc12	5	-2.3	1	-31	79*
Cc1ccc(/C=C2\C(=O)Nc3ccccc32)o1	4	-2.1	1	-7	60*
CCN1CCN(c2ncnc3c2sc(=S)n3-c2ccccc2)CC1	3	0.03	1	-9	46*
C=CC[N+](C)(C)C/C(Cl)=C(\Cl)c1ccccc1	5	0.49	1	-2	-56
Cc1ccc2c(c1)c(N=Nc1cccc(C(=O)O)c1)c(O)n2C	/	/	3	/	/
SMILES	Measles CPE	SDO1 yeast rescue	RAM network inh	Yeast life ext	BB579 growth dn
O=C(NCCc1ccc(F)cc1)c1cc(=O)c2ccccc2o1	/	/	1	/	/
Cc1cccc2cc(CN(CCN(C)C)C(=S)Nc3ccccc3)c(=O)[nH]c12	15	0.75	3	9	-19
O=S(=O)(NCc1ccccc1)c1ccc(S(=O)(=O)N(Cc2cccs2)CC2CCCO2)cc1 (stereo not given)	3	1.2	8.9*	2	-23
Cc1ccc(NC(=S)NC(=O)c2ccc(-c3ccc(Cl)cc3)o2)c(O)c1	12	-1.5	10*	4	-35
N#CC(C(=O)NCCc1ccccc1)c1nc2ccccc2nc1N1CCOCC1 (stereo not given)	19	-0.78	1	-2	-114
O=C1c2oc3ccccc3c(=O)c2C(c2cccc(O)c2)N1CCCN1CCOCC1 (stereo not given)	9	1	2	-8	10
CC(=O)n1nc(-c2ccccc2)nc1NCc1ccc(F)cc1	8	-0.58	-1	-16	-10
Cc1cccc(C(=O)Nc2ccccc2SCC2CSc3nc4ccccc4c(=O)n32)c1 (stereo not given)	25*	-0.51	1	-5	-31
Cc1ccc(S(=O)(=O)N2CCC(C(=O)Nc3ccccc3N3CCCCC3)CC2)cc1	34*	-0.73	1	-4	-31
Cc1ccc(S(=O)(=O)N2CCOCC2)cc1NC(=O)COC(=O)c1cc(=O)c2ccccc2o1	16	2.4	3	-2	-4
Cc1cc(S(=O)(=O)NCc2ccccc2)ccc1OCC(=O)Nc1cccc([N+](=O)[O-])c1	4	-0.61	11*	-1	-11
Nn1cnnc1N/N=C/c1cc(Br)cc(Br)c1O	1	-0.82	9.6*	2	-1
CC(C)Nc1nnc(SCC(=O)Nc2ccc(F)cc2)s1	7	-0.33	1	-13	-18
Cc1ccc(-n2c(C)cc(C(=O)COC(=O)c3ccc[nH]c3=O)c2C)cc1C	2	-0.91	1	-12	99*
CNC(=O)COc1ncnc2sccc12	0	-0.43	0	-14	-16
Cc1ccccc1OCCC(=O)OCC(=O)Nc1cc(S(=O)(=O)N2CCOCC2)ccc1Cl	/	/	8	/	/
Cc1c(/C=N/NC(=O)CNc2ccccc2)c2ccccn2c1C(=O)c1ccccc1	23*	-1.1	-1	1	1
CCCN1CNC(=S)N(c2cc(C)ccc2C)C1	34*	0.96	0	/	3
COc1cc(C2Nc3cccc4cccc(c34)N2)cc(OC)c1O	23	0.1	9.3*	7	-30
CCn1c(SCC(=O)NC2CCCCC2)nnc1-c1cc2cccc(OC)c2o1	8	0.01	1	3	-20
COc1ccc2cc3cc(C(=O)Nc4cc(OC)c(OC)c(OC)c4)oc3nc2c1	9	0.32	1	-8	-15
O=C1CC(N2CCN(c3nc4ccccc4s3)CC2)C(=O)N1Cc1cccs1 (stereo not given)	14	-2.8	0	-26	98*
COc1cc(NC(=O)COC(=O)/C=C/c2ccccc2Cl)cc(OC)c1	6	0.43	10*	0	-22
O=C(O)CC1S/C(=N\N=C2CCCCCCC2)N(c2ccccc2)C1=O (stereo not given)	/	/	0	/	/
COc1cc2c(=O)n(CCC(=O)NCC3CCCO3)c(=O)n(CC(=O)c3ccc(Cl)cc3)c2cc1OC (stereo not given)	/	/	1	/	/
COCCN(CCOC)S(=O)(=O)c1ccc(C(=O)Nc2sc3c(c2C(N)=O)CCCCC3)cc1	10	-0.38	0	40*	-34
Cc1ccc(S(=O)(=O)NC(=O)CSc2nc3ccccc3s2)cc1	4	0.16	2	-18	-15
COc1ccccc1NC(=O)c1ccc(-c2ccc(Br)cc2)o1	5	-0.89	11*	-6	-56
CCOc1ccc(-n2cc(C(=O)Nc3cccc(Cl)c3)c3cc(OC)c(OC)cc3c2=O)cc1	7	-0.69	8.9*	0	-36
Cc1cc(NC(c2cccnc2)c2ccc3cccnc3c2O)no1 (stereo not given)	3	-0.43	0	1	-24
